{"source": "ChEMBL document CHEMBL1649475", "about": "“In vivo pharmacodynamic profile of tigecycline against phenotypically diverse Escherichia coli and Klebsiella pneumoniae isolates” (Antimicrob Agents Chemother, 2009)", "key": {"[1]": {"assay": "Ratio of fAUC to MIC in Klebsiella pneumoniae isolate 134-infected ICR mouse at bacteriostatic concentration", "format": "functional", "method_in_brief": "(§1)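 EI50, EI80 and the static exposure were read from fitted curves. Free AUC came from earlier mouse PK using concentration-dependent protein binding set at Cmax. MICs were run in triplicate by CLSI broth microdilution in Mueller-Hinton broth prepared <12 h before testing, or by Etest.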"}, "[2]": {"assay": "Ratio of fAUC to MIC in Escherichia coli isolate 120-infected ICR mouse at bacteriostatic concentration", "format": "functional", "method_in_brief": "as §1"}, "[3]": {"assay": "Ratio of fAUC to MIC in Klebsiella pneumoniae isolate 135 at bacteriostatic concentration", "format": "functional", "method_in_brief": "as §1"}, "[4]": {"assay": "Ratio of fAUC to MIC in extended-spectrum beta-lactamase producing Klebsiella pneumoniae isolate 255-infected ICR mouse at bacteriostatic concentration", "format": "functional", "method_in_brief": "as §1"}, "[5]": {"assay": "Ratio of fAUC to MIC in Escherichia coli isolate 54-infected ICR mouse at 50% maximal effective concentration", "format": "functional", "method_in_brief": "as §1"}, "[6]": {"test_system": "Mus musculus", "assay": "AUC in ICR mouse at 6.25 mg/kg, sc", "details": "in vivo"}, "[7]": {"assay": "Ratio of fAUC to MIC in extended-spectrum beta-lactamase producing Escherichia coli isolate 322-infected ICR mouse at 80% maximal effective concentration", "format": "functional", "method_in_brief": "as §1"}, "[8]": {"assay": "Ratio of fAUC to MIC in Klebsiella pneumoniae isolate 134-infected ICR mouse at 80% maximal effective concentration", "format": "functional", "method_in_brief": "as §1"}, "[9]": {"assay": "Ratio of fAUC to MIC in extended-spectrum beta-lactamase producing Escherichia coli isolate 315-infected ICR mouse at 80% maximal effective concentration", "format": "functional", "method_in_brief": "as §1"}, "[10]": {"test_system": "Escherichia coli", "assay": "Antibacterial activity against extended-spectrum beta-lactamase producing Escherichia coli isolate 322 by broth microdilution method", "format": "functional", "method_in_brief": "(§2)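 Tigecycline MICs by broth microdilution per CLSI guidelines, run in triplicate. Mueller-Hinton broth was prepared fresh less than 12 h before testing.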"}, "[11]": {"test_system": "Escherichia coli", "assay": "Antibacterial activity against extended-spectrum beta-lactamase producing Escherichia coli isolate 322 infected in ICR mouse assessed as change in bacterial load at 6.25 to 50 mg/kg, sc", "format": "functional", "details": "dose mg/kg 6.25-50; route subcutaneous", "method_in_brief": "(§3)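 Female CD-1/ICR mice (~25 g) were made neutropenic with intraperitoneal cyclophosphamide, 150 mg/kg 4 days and 100 mg/kg 1 day before inoculation. Isolates were grown on blood agar at 35°C for 18–24 h, and 0.1 ml of 10^7 CFU/ml was injected intramuscularly per thigh. At 2 h, tigecycline in saline was given sc as single or multiple doses of 3.125–50 mg/kg. Thighs were homogenized at 24 h and plated. Read-out was mean change in log10 CFU/ml versus 0-h controls, three mice per group.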"}, "[12]": {"assay": "Ratio of fAUC to MIC in Klebsiella pneumoniae isolate 134-infected ICR mouse at 50% maximal effective concentration", "format": "functional", "method_in_brief": "as §1"}, "[13]": {"test_system": "Klebsiella pneumoniae", "assay": "Antibacterial activity against Klebsiella pneumoniae isolate 134 infected in ICR mouse assessed as change in bacterial load at 6.25 to 50 mg/kg, sc", "format": "functional", "details": "dose mg/kg 6.25-50; route subcutaneous", "method_in_brief": "as §3"}, "[14]": {"assay": "Ratio of fAUC to MIC in extended-spectrum beta-lactamase producing Klebsiella pneumoniae isolate 320-infected ICR mouse at 50% maximal effective concentration", "format": "functional", "method_in_brief": "as §1"}, "[15]": {"test_system": "Klebsiella pneumoniae", "assay": "Antibacterial activity against extended-spectrum beta-lactamase producing Klebsiella pneumoniae isolate 255 by broth microdilution method", "format": "functional", "method_in_brief": "as §2"}, "[16]": {"assay": "Ratio of fAUC to MIC in extended-spectrum beta-lactamase producing Klebsiella pneumoniae isolate 320-infected ICR mouse at bacteriostatic concentration", "format": "functional", "method_in_brief": "as §1"}, "[17]": {"test_system": "Escherichia coli", "assay": "Antibacterial activity against extended-spectrum beta-lactamase producing Escherichia coli isolate 315 infected in ICR mouse assessed as change in bacterial load at 6.25 to 50 mg/kg, sc", "format": "functional", "details": "dose mg/kg 6.25-50; route subcutaneous", "method_in_brief": "as §3"}, "[18]": {"assay": "Ratio of fAUC to MIC in carbapenemase producing Klebsiella pneumoniae isolate 321-infected ICR mouse at 80% maximal effective concentration", "format": "functional", "method_in_brief": "as §1"}, "[19]": {"assay": "Ratio of fAUC to MIC in Escherichia coli isolate 54-infected ICR mouse at bacteriostatic concentration", "format": "functional", "method_in_brief": "as §1"}, "[20]": {"assay": "Ratio of fAUC to MIC in extended-spectrum beta-lactamase producing Klebsiella pneumoniae isolate 320-infected ICR mouse at 80% maximal effective concentration", "format": "functional", "method_in_brief": "as §1"}, "[21]": {"test_system": "Escherichia coli", "assay": "Antibacterial activity against Escherichia coli isolate 54 by broth microdilution method", "format": "functional", "method_in_brief": "as §2"}, "[22]": {"assay": "Ratio of fAUC to MIC in extended-spectrum beta-lactamase producing Klebsiella pneumoniae isolate 255-infected ICR mouse at 80% maximal effective concentration", "format": "functional", "method_in_brief": "as §1"}, "[23]": {"assay": "Ratio of fAUC to MIC in extended-spectrum beta-lactamase producing Escherichia coli isolate 322-infected ICR mouse at 50% maximal effective concentration", "format": "functional", "method_in_brief": "as §1"}, "[24]": {"assay": "Ratio of fAUC to MIC in extended-spectrum beta-lactamase producing Escherichia coli isolate 315-infected ICR mouse at 50% maximal effective concentration", "format": "functional", "method_in_brief": "as §1"}, "[25]": {"test_system": "Escherichia coli", "assay": "Antibacterial activity against Escherichia coli isolate 54 infected in ICR mouse assessed as change in bacterial load at 6.25 to 50 mg/kg, sc", "format": "functional", "details": "dose mg/kg 6.25-50; route subcutaneous", "method_in_brief": "as §3"}, "[26]": {"assay": "Ratio of fAUC to MIC in extended-spectrum beta-lactamase producing Klebsiella pneumoniae isolate 255-infected ICR mouse at 50% maximal effective concentration", "format": "functional", "method_in_brief": "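Female CD-1/ICR mice (~25 g) were made neutropenic with cyclophosphamide IP (150 mg/kg day −4, 100 mg/kg day −1). Each thigh received 0.1 ml IM of 10^7 CFU/ml inoculum. Tigecycline in saline was given SC 2 h later, single or multiple doses, 6.25–300 mg/kg/day. Three mice per group.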"}, "[27]": {"assay": "Half life in ICR mouse at 50 mg/kg, sc", "format": "ADME, organism-based", "parameters": "dose 50 mg/kg, route subcutaneous", "details": "in vivo"}, "[28]": {"test_system": "Klebsiella pneumoniae", "assay": "Antibacterial activity against Klebsiella pneumoniae isolate 135 by broth microdilution method", "format": "functional", "method_in_brief": "as §2"}, "[29]": {"test_system": "Klebsiella pneumoniae", "assay": "Antibacterial activity against carbapenemase producing Klebsiella pneumoniae isolate 321 infected in ICR mouse assessed as change in bacterial load at 6.25 to 50 mg/kg, sc", "format": "functional", "details": "dose mg/kg 6.25-50; route subcutaneous", "method_in_brief": "as §3"}}}
{"smiles": "CN(C)c1cc(NC(=O)CNC(C)(C)C)c(O)c2c1C[C@H]1C[C@H]3[C@H](N(C)C)C(O)=C(C(N)=O)C(=O)[C@@]3(O)C(O)=C1C2=O", "note": "[TIGECYCLINE]", "values": [{"measurement": "fAUC/MIC", "setting": "[1]", "value": 6.53}, {"measurement": "fAUC/MIC", "setting": "[2]", "value": 4.76}, {"measurement": "fAUC/MIC", "setting": "[3]", "value": 5.4}, {"measurement": "fAUC/MIC", "setting": "[4]", "value": 2.02}, {"measurement": "fAUC/MIC", "setting": "[5]", "value": 5.19}, {"measurement": "AUC", "setting": "[6]", "value": 4800, "unit": "ng·h/mL"}, {"measurement": "fAUC/MIC", "setting": "[7]", "value": 10.6}, {"measurement": "fAUC/MIC", "setting": "[8]", "value": 10}, {"measurement": "fAUC/MIC", "setting": "[9]", "value": 4.46}, {"measurement": "MIC", "setting": "[10]", "value": 0.25, "unit": "µg/mL"}, {"measurement": "log10CFU/ml", "setting": "[11]", "value": -2.4}, {"measurement": "fAUC/MIC", "setting": "[12]", "value": 5.91}, {"measurement": "log10CFU/ml", "setting": "[13]", "value": -1.42}, {"measurement": "fAUC/MIC", "setting": "[14]", "value": 2.01}, {"measurement": "MIC", "setting": "[15]", "value": 2, "unit": "µg/mL"}, {"measurement": "fAUC/MIC", "setting": "[16]", "value": 3.09}, {"measurement": "log10CFU/ml", "setting": "[17]", "value": -2}, {"measurement": "fAUC/MIC", "setting": "[18]", "value": 7.48}, {"measurement": "fAUC/MIC", "setting": "[19]", "value": 5.96}, {"measurement": "fAUC/MIC", "setting": "[20]", "value": 3.27}, {"measurement": "MIC", "setting": "[21]", "value": 0.25, "unit": "µg/mL"}, {"measurement": "fAUC/MIC", "setting": "[22]", "value": 4.81}, {"measurement": "fAUC/MIC", "setting": "[23]", "value": 6.27}, {"measurement": "fAUC/MIC", "setting": "[24]", "value": 3.71}, {"measurement": "log10CFU/ml", "setting": "[25]", "value": -2.05}, {"measurement": "fAUC/MIC", "setting": "[26]", "value": 2.64}, {"measurement": "half-life", "setting": "[27]", "value": 9.9, "unit": "h"}, {"measurement": "MIC", "setting": "[28]", "value": 0.5, "unit": "µg/mL"}, {"measurement": "log10CFU/ml", "setting": "[29]", "value": -1.46}]}
